One block for each compound: values may come before it.
Tests used:
[1] = test system: Mus musculus; experiment: Antinociceptive activity against acetone-induced chronic constriction injury in mouse paw assessed as duration of pain behavior at 100 mg/kg, po pretreated 30 mins before formalin challenge relative to control; type: functional; conditions: in the assay text read “acetone testing” for “formalin challenge”
How it was run: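 Mice underwent chronic constriction injury surgery (Bennett and Xie) and recovered 1–2 weeks. After 100 mg/kg po dosing 30 min before testing and 1 h acclimation on a wire mesh platform, 100 µL acetone was applied to the injured plantar hindpaw. Flinching, licking and biting were recorded for 1 min, with reduction relative to vehicle.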

[2] = molecular target: T1, Nitric oxide synthase 3 (Homo sapiens) (UniProt P29474); experiment: Inhibition of human eNOS expressed in HEK293 cells assessed as NO production at 100 uM by transient transfection assay relative to BBS-4; type: cell-based
T1 sequence (whole entry): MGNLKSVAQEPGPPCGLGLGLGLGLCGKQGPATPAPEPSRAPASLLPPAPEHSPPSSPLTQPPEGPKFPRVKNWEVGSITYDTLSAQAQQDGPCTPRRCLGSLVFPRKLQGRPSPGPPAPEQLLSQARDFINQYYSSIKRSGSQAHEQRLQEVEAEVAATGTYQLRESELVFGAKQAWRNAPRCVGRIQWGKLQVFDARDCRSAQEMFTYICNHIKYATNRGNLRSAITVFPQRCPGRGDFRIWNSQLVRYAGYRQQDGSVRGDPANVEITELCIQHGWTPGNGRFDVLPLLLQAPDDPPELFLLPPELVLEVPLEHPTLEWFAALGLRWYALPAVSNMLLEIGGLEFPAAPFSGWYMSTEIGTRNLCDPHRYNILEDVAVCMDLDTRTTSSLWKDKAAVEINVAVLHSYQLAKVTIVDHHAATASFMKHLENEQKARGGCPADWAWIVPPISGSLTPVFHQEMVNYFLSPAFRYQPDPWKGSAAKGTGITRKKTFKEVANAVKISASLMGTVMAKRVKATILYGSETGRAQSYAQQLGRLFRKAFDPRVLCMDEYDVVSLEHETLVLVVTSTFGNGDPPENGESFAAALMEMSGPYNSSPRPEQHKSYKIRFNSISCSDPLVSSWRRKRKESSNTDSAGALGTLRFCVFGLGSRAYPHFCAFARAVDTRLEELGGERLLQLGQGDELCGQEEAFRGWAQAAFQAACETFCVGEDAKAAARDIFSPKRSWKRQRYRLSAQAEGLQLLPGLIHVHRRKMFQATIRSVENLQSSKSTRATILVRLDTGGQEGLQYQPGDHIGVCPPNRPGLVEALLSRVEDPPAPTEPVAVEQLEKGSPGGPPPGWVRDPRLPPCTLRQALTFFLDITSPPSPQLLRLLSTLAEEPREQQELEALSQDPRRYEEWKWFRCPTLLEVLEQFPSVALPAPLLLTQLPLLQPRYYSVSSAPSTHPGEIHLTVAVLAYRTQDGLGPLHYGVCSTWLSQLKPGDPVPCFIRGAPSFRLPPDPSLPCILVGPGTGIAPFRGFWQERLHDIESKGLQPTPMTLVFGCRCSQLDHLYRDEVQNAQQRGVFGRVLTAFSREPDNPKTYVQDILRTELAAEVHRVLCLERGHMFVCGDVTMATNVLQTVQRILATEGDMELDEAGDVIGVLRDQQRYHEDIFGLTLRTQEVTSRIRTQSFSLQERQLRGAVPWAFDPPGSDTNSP
How it was run: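 HEK293 cells transiently transfected with human eNOS (15 µg plasmid) or nNOS (10 µg plasmid), Fugene 6 at 3:1 µL:µg, 4 h at 37 °C, 10% CO2. Plated at 5 × 10⁵ cells/mL with compound; SEITU 100 µM final as positive control. After 24 h, activated with A23187 (83 nM final, eNOS) or ionomycin (30 µM final, nNOS). After 18 h more, NO read by DAN fluorescence. Inhibition is relative to the maximal inhibition by the control dimerization inhibitor. 3 runs, 10-point curves, n = 3/point.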

[3] = molecular target: Voltage-gated inwardly rectifying potassium channel KCNH2 (Homo sapiens, UniProt Q12809); experiment: Activity at human ERG by patch clamp assay
Chain of Voltage-gated inwardly rectifying potassium channel KCNH2 (Q12809 whole entry): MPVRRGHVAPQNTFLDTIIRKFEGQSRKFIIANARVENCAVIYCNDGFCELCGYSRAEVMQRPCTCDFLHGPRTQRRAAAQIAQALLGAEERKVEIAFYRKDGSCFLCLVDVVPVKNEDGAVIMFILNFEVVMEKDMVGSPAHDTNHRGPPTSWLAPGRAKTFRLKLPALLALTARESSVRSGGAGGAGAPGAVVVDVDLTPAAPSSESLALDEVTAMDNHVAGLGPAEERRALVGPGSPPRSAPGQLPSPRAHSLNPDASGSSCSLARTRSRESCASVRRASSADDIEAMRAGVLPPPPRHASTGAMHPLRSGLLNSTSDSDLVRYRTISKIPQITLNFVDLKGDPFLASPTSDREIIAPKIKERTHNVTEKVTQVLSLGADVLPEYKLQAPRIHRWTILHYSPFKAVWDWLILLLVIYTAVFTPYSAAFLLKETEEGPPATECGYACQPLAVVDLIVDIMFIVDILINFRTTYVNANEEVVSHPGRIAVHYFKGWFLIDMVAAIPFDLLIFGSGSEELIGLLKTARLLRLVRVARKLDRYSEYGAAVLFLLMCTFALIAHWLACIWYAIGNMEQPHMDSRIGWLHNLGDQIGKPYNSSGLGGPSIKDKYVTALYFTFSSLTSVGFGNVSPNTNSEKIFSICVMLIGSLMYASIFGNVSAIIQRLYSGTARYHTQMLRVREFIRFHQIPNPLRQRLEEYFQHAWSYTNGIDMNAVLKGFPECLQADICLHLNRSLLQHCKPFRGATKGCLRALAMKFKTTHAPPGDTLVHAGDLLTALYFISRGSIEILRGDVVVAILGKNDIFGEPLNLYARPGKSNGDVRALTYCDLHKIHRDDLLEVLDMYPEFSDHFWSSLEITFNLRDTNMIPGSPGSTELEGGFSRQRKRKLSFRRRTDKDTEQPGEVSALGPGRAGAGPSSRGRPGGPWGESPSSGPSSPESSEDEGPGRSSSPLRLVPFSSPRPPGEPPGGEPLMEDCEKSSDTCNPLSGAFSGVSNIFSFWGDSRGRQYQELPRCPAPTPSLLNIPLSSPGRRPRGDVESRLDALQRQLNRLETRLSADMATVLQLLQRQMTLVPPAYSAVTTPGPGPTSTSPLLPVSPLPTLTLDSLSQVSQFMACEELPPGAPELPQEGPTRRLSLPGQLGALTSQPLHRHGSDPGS

Compound: Cc1ncsc1C(=O)N(Cc1cc(=O)[nH]c2c(F)cccc12)c1cccc(Cl)c1
Activity [1]: 45%

inhibition [2]: < 50%
Compound: CC(C)C(=O)N(Cc1cc(=O)[nH]c2c(F)cccc12)c1cccc(Cl)c1

Compound: Cn1cncc1C(=O)N(Cc1cc(=O)[nH]c2c(F)c(F)ccc12)c1cccc(Cl)c1
EC50 [3]: 8 µM

From ChEMBL document CHEMBL1138485, “Discovery of inducible nitric oxide synthase (iNOS) inhibitor development candidate KD7332, part 1: Identification of a novel, potent, and selective series of quinolinone iNOS dimerization inhibitors that are orally active in rodent pain models” (J Med Chem, 2009)
